Source: PubChem
BB579 growth dn: chemicals that inhibit yeast BB579 growth in restrictive medium (lifespan-shortening candidates); S. cerevisiae BB579 growth, OD615, 48 h; AID 804; inhibition, % at 10 µM; 0.51% of 140,000 active;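 active means inhibition above a set limit, 3 SD over the mean compound inhibition, cut at about 44% in these data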
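System: Saccharomyces cerevisiae DeaD strain BB579, replicative lifespan model yeast. Buffer or medium: restrictive glucose-based CSMM-D medium. Doses: one dose, 10 µM compound with 0.25% DMSO. Timing: 4 h preincubation and 48 h exposure at 30 °C. Detection: turbidity as optical density at 615 nm. Benchmarks: amphotericin B 10 µg/mL, positive.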
PTEN del growth: PTEN-deleted cell growth suppression; HCT116 PTEN-null viability, CellTiter-Glo, 60 h; active compounds read low; viability, % at 10 µM; 1.2% of 140,000 active;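 active means viability at or below a set limit, 4 SD under the median of all tested compounds, cut at about 3.7% in these data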;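 further: PTEN knockout HCT116 line with beta catenin targeted HCT116 as companion control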
HCT116 bCat-KO: beta-catenin-lacking colon tumor cell growth suppression | viability, % at 10 µM | AID 818 | HCT116 beta-catenin knockout viability, CellTiter-Glo, 60 h; active compounds read low | 1.5% of 140,000 active;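 active means viability at or under a set limit, the compound median less 4 SD, cut at about 6% in these data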;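 further: 0% = Hyamine 1622 control at 20 µM and 100% = untreated cell control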
sdo1 growth: restores growth of sdo1-depleted yeast; AID 817; 0.21% of 140,000 active; z-score at 10 µM; S. cerevisiae sdo1-depleted JHY4D growth rescue, OD600 30 h; active compounds read high; pdr5 snq2 efflux-pump mutant strain;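 active means z-score above 3 at both the 24 hr and the 30 hr optical density reads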;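 further: z-score against mean and SD of all compound wells on the same plate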
Yeast life ext: yeast lifespan extension; S. cerevisiae growth with nicotinamide, OD615; deaD strain in restrictive glucose medium; inhibition of the nicotinamide effect, % at 10 µM; 0.68% of 130,000 active;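 active means inhibition above a set limit, placed 3 SD over the median of all compounds, cut at about 26% in these data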;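 further: 0% = nicotinamide-treated wells and 100% = cells grown without nicotinamide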
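Measured by: optical density (absorbance) at 615 nm; System: modified budding yeast, DeaD strain; Medium: restrictive CSMM-D dextrose medium; Timing: 4 h preincubation then 48 h treatment at 30 °C.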
Numbers without * were called inactive; . = not tested or not shown. Only some compounds are listed: those with a hit (about 2.8% of all), similar ones and a draw of the others.

SMILES	BB579 growth dn	PTEN del growth	HCT116 bCat-KO	sdo1 growth	Yeast life ext
O=[N+]([O-])c1ccc(N=Nc2ccc(O)cc2O)cc1	82.6*	2.4*	1.9*	0.04	-11.8
FC(F)(F)c1nnc2c(Sc3ccccc3)nc3ccccc3n12	-17.0	10.1	7.3	-1.23	-8.0
O=C1c2ccccc2-c2onc3ccc(NCCCn4ccnc4)c1c23	-44.4	10.8	10.5	1.76	79.7*
CC(=O)NCCNC(=O)CCNC(=O)c1ccc(Cl)cc1	-25.6	93.0	101.1	0.64	2.2
O=c1oc2ccccc2c(O)c1/C=N/c1ccccn1	-78.6	101.5	91.0	0.01	15.5
COc1ccccc1CC(=O)Nc1ccc2nc(C)sc2c1	1.9	89.0	97.6	0.64	-6.0
Cc1ccc(C2CC(c3cccs3)=NN2C(=O)CSc2nc3ccccc3o2)cc1 (stereo not drawn)	-40.4	64.7	72.1	-0.49	13.6
Cn1nc(-c2ccccc2)c(-c2nc(-c3cccc(Cl)c3)no2)c1Cl	-13.1	64.3	82.1	-0.75	-5.8
O=C(OCCN1C(=O)c2cccc3c(N4CCOCC4)ccc(c23)C1=O)c1ccccc1Cl	-31.7	5.3	5.3*	-0.39	0.0
CCC(=Nc1ccc(N)cc1)C1=C(O)C(C(=O)OC)C(C)(C)CC1=O (stereo not drawn)	-7.9	91.5	98.5	-0.06	30.2*
S=C(Nc1ccc(N2CCOCC2)cc1)Nc1ccc2nc(-c3ccco3)c(-c3ccco3)nc2c1	-93.5	77.3	67.9	-0.64	36.5*
O=C(NCc1ccc(Cl)cc1)c1ccc2nc[nH]c2c1	-14.6	99.2	94.8	0.97	-2.2
Cc1ccc(-c2nnc(N3CCN(c4ccccn4)CC3)c3ccccc23)cc1	-70.0	4.8	3.5*	-1.86	-7.1
COc1ccc2cc(C(c3nnnn3C3CCCC3)N3CCc4ccccc4C3)c(=O)[nH]c2c1 (stereo not drawn)	-52.1	81.9	75.2	-1.12	-1.6
COc1cc(/C=C(/C(=O)c2cccs2)c2nc3ccccc3[nH]2)cc(OC)c1O	-7.0	2.5*	5.2*	1.05	-14.7
COc1ccc2cc(C(=O)O)ccc2c1	83.8*	95.3	96.5	1.67	-28.6
N#Cc1ccc(N=c2ssnc2Cl)cc1	-5.3	94.1	97.2	-2.21	-11.0
CN(C)c1ccc(/C=N/NC(=O)CN(c2cccc(Cl)c2)S(C)(=O)=O)cc1Br	-23.5	78.7	86.2	1.36	-12.3
CC(/C=N\Nc1nnc2c(n1)[nH]c1c(C)cccc12)=C\c1ccco1	-77.0	2.4*	2.1*	-1.21	-10.8
CC(=C/C(=O)O)/C=C/c1ccco1	-23.9	97.6	81.8	-0.21	28.3*
Clc1ccc(CON/C=N/c2ncnc3sccc23)cc1	5.8	80.3	84.0	-2.59	-28.9
Cn1c(N/N=C2\CCCc3ccccc32)nc2c1c(=O)n(Cc1ccc(F)cc1)c(=O)n2C	1.7	1.2*	1.2*	0.01	-2.0
Cc1ccc(NC(=O)Cn2nnc(-c3ccccc3NC(=O)c3cccs3)n2)cc1	-51.0	3.4*	4.0*	-1.7	-1.3
COc1ccc(NC(=O)Cn2ncc(Cl)c(Cl)c2=O)cc1S(=O)(=O)N1CCOCC1	-30.5	0.6*	0.9*	0.54	-1.0
CCOC(=O)c1[nH]nc(C(=O)c2ccc(Br)cc2)c1O	-35.2	89.7	104.5	-1.26	48.5*
SMILES	BB579 growth dn	PTEN del growth	HCT116 bCat-KO	sdo1 growth	Yeast life ext
O=S(=O)(/C=C/c1ccccc1)NC1CCCCCCC1	-46.3	87.3	91.7	-1.71	26.6*
Cc1cc(NS(=O)(=O)c2ccc(NC(=O)CCN3C(=O)c4ccccc4C3=O)cc2)no1	-28.1	103.1	99.6	0.47	-12.1
COc1ccc(CCC(=O)Nc2cccc(S(=O)(=O)N(C)C)c2)cc1OC	10.2	93.6	86.3	1.15	-4.9
COc1cc(S(=O)(=O)NCc2ccccn2)c(OC)cc1Cl	-17.0	94.6	87.5	0.82	.
COc1ccc(C2NCCc3c2[nH]c2ccccc32)cc1COc1ccc(F)cc1 (stereo not drawn)	1.4	0.9*	1.2*	-1.6	0.3
CSC1=N/C(=C\c2c(F)cccc2Cl)C(=O)S1	-19.8	102.2	105.1	-0.41	31.2*
O=C(Nc1ccccc1N1CCOCC1)C1CCN(S(=O)(=O)c2ccccc2F)CC1	9.1	97.1	92.7	0.33	-2.0
O=S(=O)(c1ccc2c(c1)C(=NO)c1cc(S(=O)(=O)N3CCCCC3)ccc1-2)N1CCCCC1	-53.6	1.6*	0.9*	-0.49	-6.4
CC1(C)C(C=C(Cl)Cl)C1C(=O)Nc1ccc([N+](=O)[O-])cc1 (stereo not drawn)	53.6*	2.4*	3.9*	-1.14	-3.8
Cc1ccccc1OCCCN1C(=O)C(=O)c2cccc(C)c21	82.8*	43.5	52.6	-1.12	-15.9
CC(Oc1ccc(Cl)cc1Cl)C(=O)NC1=NN(c2ccccc2)C(=O)C1 (stereo not drawn)	98.5*	102.5	84.4	-0.98	-19.2
COC(=O)c1cc(=O)n(CCc2ccc(OC)cc2)c(=Nc2ccc(F)c(Cl)c2)s1	25.0	6.7	6.5	0.52	2.8
COc1cc(OC)cc(C(=O)N2c3ccc(F)cc3CCC2C)c1 (stereo not drawn)	-32.2	86.6	80.7	-0.99	12.3
Clc1ccccc1N/N=C/c1ccc2c(c1)OCO2	89.5*	65.6	67.6	-1.88	-6.8
Cc1nn2c3ccccc3nc2c2ccccc12	78.7*	71.6	60.5	-1.52	-12.1
CCCc1[nH]n(-c2nc3ccccc3s2)c(=O)c1C=NCC(C)C	-36.6	92.2	99.8	-1.62	-2.9
CCN(CC)S(=O)(=O)c1cc(C(=O)NC2=NCCS2)ccc1Cl	7.1	107.2	103.5	-0.82	-13.0
CSCC[C@H](NC(=O)CCNC(C)=O)c1nc2ccccc2[nH]1	20.4	100.5	95.0	0.79	0.3
CN(C)C(=O)COC(=O)/C=C/c1ccccc1[N+](=O)[O-]	-28.1	93.8	106.8	0.7	-8.8
CCCc1nnc(NC(=O)COC(=O)c2cc(C)nc3ccccc23)s1	-7.7	91.1	89.2	-0.27	-8.4
CCN(CC)S(=O)(=O)c1cccc(NC(=O)c2ccc(-n3nc(C)cc3C)cc2)c1	-7.3	40.8	39.4	-0.16	-3.6
CC/C(=C1/C(=O)CC(C)(C)C(C(=O)OC)C1=O)N1CCCC1 (stereo not drawn)	-21.2	100.7	99.8	0.09	29.8*
O=C(COC(=O)/C=C/c1ccc(Cl)cc1)NCCc1ccccc1	2.1	92.9	93.0	0.05	-2.0
COC(=O)c1ccc(N/C=C/C(=O)c2ccc(OC)c(OC)c2)cc1	-15.2	87.9	70.0	-1.07	-2.3
